Source: PubChem BioAssay
Compounds with a hit are over-represented: about 2% of the library has one in this group of screens.
CXCR6 block: CXCR6 (human) receptor inhibition; O00574; CHO-K1 PathHunter CXCR6 beta-arrestin, luminescence; inhibition, % at 20 µM; 0.36% of 360,000 active; in the data active = inhibition above about 34%, passing the limit was not always enough;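 also: antagonist mode with CXCL16 agonist at 10 nM final; 0% = 10 nM CXCL16 with DMSO and 100% = unstimulated wells without agonist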
APJ antagonist: antagonists of human APJ apelin receptor | P35414 | CHO-K1 APJ beta-arrestin complementation, luminescence | inhibition, % at 20 µM | 0.32% of 330,000 active | AID 2521;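 active = inhibition above about 40% at 20 µM, limit read from the data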;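 also: cells challenged with 10 nM apelin-13 agonist together with compound; plate controls were apelin-13 plus DMSO wells for no effect and DMSO wells lacking apelin-13 for full effect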
GAA850 FXN act: frataxin GAA850 promoter activation; activation, % at 6 µM; HEK293 lucGAA850 FXN promoter luciferase reporter, 24 h; percent of 10 µM SAHA response; AID 540364; 0.56% of 360,000 active;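 active = activation above the average of all compounds screened plus 3 SD, cutoff fixed separately per campaign, cut at about 7.5% in these data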;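 also: 0% = DMSO wells and 100% = 10 µM SAHA wells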
EBI2 block: antagonists of human EBI2 receptor. EBI2 beta-arrestin recruitment, luminescence, 7a,25-OHC stimulated. P32249. 0.81% of 360,000 active. inhibition, % at 5 µM; in the data active = inhibition above about 38%;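 also: enzyme fragment complementation signal reports receptor beta-arrestin coupling in cells; 0% = agonist plus DMSO wells and 100% = wells without agonist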
APJ ag: agonists of human APJ apelin receptor. 0.11% of 330,000 active. activation, % at 20 µM. AID 2520. CHO-K1 APJ PathHunter beta-arrestin, luminescence; 0% DMSO wells, 100% apelin. P35414;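 active = activation more than six SD over the plate average, tested at 20 µM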;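 also: 0% = DMSO alone and 100% = apelin-13 at 10 nM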
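Material: engineered CHO-K1 APJ arrestin reporter cells; amount: 1000 CHO-K1 reporter cells seeded per well; incubation: compound stimulation 90 min at 25 °C, detection 60 min; signal: luminescent beta-gal fragment complementation, chemiluminescent substrate; read-out basis: APJ agonist activity; controls: DMSO-only wells as negative, 10 nM Apelin-13 as positive control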
CCR6 antag: blocks CCL20-driven beta-arrestin recruitment at human CCR6 | P51684 | CHO-K1 CCR6 PathHunter beta-arrestin, luminescence, CCL20-stimulated | inhibition, % at 20 µM | 0.49% of 340,000 active | AID 493098;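 active = compounds whose inhibition of the agonist-driven luminescence signal at 20 µM reaches about 50%, limit read from the data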;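 also: cells stimulated with CCL20 at 14 nM final; plate controls were DMSO with CCL20 for no effect and DMSO without agonist for full effect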
Target sequence (P51684 whole entry, looked up): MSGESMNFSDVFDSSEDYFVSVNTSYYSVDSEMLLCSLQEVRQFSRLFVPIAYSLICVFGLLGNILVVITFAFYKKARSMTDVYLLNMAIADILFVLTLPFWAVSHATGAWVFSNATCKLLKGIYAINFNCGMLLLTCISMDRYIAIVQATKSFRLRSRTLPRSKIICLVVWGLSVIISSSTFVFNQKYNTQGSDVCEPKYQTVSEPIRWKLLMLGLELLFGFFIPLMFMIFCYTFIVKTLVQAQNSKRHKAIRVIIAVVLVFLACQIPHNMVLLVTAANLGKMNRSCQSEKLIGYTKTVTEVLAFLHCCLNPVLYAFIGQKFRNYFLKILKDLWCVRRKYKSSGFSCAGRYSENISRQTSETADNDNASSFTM
GAA30 FXN cntr: activates GAA30 frataxin promoter, counter-screen for GAA850 activators | shares compounds with GAA850 FXN act | HEK293 lucGAA30 FXN promoter luciferase, 24 h; DMSO = 0%, 5 µM ipriflavone = 100% | activation, % at 6 µM | 66% of 1,900 active | AID 588350;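 active = mean activation above the mean of solvent-only control wells plus 3 SD, cut at about 22% in these data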;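 also: counterscreen of GAA850 promoter hits where activity marks nonselective or luminescence artifacts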
GAA850 confirm: confirmation of GAA850 frataxin (FXN) promoter activators | activation, % at 6 µM | shares compounds with GAA850 FXN act | 86% of 1,900 active | HEK293 lucGAA850 FXN promoter luciferase reporter, 24 h; 100% = activation by SAHA;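 active = mean activation above a set limit taken from the primary screen, cut at about 8% in these data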;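 also: 0% = DMSO wells and 100% = 10 µM SAHA wells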
Active calls of the source: *.

`CC1(c2cccc(Br)c2)NC(=O)N(CC(=O)c2ccc3c(c2)OCO3)C1=O` (centres undefined) gave CXCR6 block -8.1, GAA850 FXN act -0.2 and EBI2 block -2.7.
For O=C(Nc1ccccc1O)c1ccc(NC(=O)C2CC2)cc1 the results were CXCR6 block 1.6, APJ antagonist -7.3, GAA850 FXN act 11.1*, EBI2 block 8.7, APJ ag -6.2, CCR6 antag -1.7, GAA30 FXN cntr 128.1* and GAA850 confirm 64.0*.
For CCS(=O)(=O)N1Cc2ccccc2CC1C(=O)Nc1nccs1 (centres undefined) the results were CXCR6 block 1.9, APJ antagonist 2.4, GAA850 FXN act 8.2*, EBI2 block -8.7, APJ ag -3.2, CCR6 antag -3.1, GAA30 FXN cntr 108.8* and GAA850 confirm 38.3*.
Screening CC[C@@]12C(=O)N(c3ccc(C)cc3)C(=O)N1[C@H](c1cccc(C)c1)[C@@H]1C(=O)N(Cc3ccccc3)C(=O)[C@@H]12 returned CXCR6 block 0.0, APJ antagonist -3.2, GAA850 FXN act 8.4*, EBI2 block -2.8, APJ ag 4.3, CCR6 antag 0.9, GAA30 FXN cntr 23.1* and GAA850 confirm 12.4*.
`COc1ccc(C(=O)CSC#N)cc1OC` gave CXCR6 block 0.5, APJ antagonist 11.3, GAA850 FXN act 12.4*, EBI2 block 2.5, APJ ag -4.4, CCR6 antag 4.0, GAA30 FXN cntr 7.5 and GAA850 confirm 32.5*.
For COc1ccc(C(=O)c2sc(Nc3ccccc3F)nc2N)cc1 the results were CXCR6 block 0.8, APJ antagonist -8.2, GAA850 FXN act 8.1*, EBI2 block 34.1, APJ ag -3.0, CCR6 antag 20.2, GAA30 FXN cntr 81.4* and GAA850 confirm 42.5*.
Screening O=S(=O)(c1ccc2c(c1)CCN2)N1CCCC1 returned CXCR6 block 0.7, APJ antagonist 8.7, GAA850 FXN act 2.6, EBI2 block -17.4, APJ ag -2.3 and CCR6 antag 6.0.
`CC(C)NCC(O)COc1ccc(Br)cc1` (centres undefined) gave CXCR6 block -4.1, APJ antagonist 2.5, GAA850 FXN act 0.8, EBI2 block 1.5, APJ ag -0.7 and CCR6 antag 12.2.
`Cc1cc(C)n(-c2nc(SCC(=O)O)c3c4c(sc3n2)COC(C)(C)C4)n1` gave CXCR6 block -4.7, APJ antagonist -8.1, GAA850 FXN act 3.4, EBI2 block 17.9, APJ ag -0.1 and CCR6 antag 9.7.
For Cn1c(CS(=O)Cc2c(Cl)cccc2Cl)nnc1SCc1c(Cl)cccc1Cl (centres undefined) the results were CXCR6 block -0.3, APJ antagonist 13.9, GAA850 FXN act 10.5*, EBI2 block 7.7, APJ ag -2.1, CCR6 antag 6.4, GAA30 FXN cntr 24.8* and GAA850 confirm 9.3*.
Screening CC(C)c1ccc(NC(=O)NN2CCOCC2)cc1 returned CXCR6 block 0.7, APJ antagonist -3.8, GAA850 FXN act 8.0*, EBI2 block -8.9, APJ ag -3.9, CCR6 antag -1.0, GAA30 FXN cntr 85.1* and GAA850 confirm 33.4*.
Screening Cc1c(Br)cccc1NC(=O)C1(C)CCN1Cc1ccc(OC(C)C)cc1 (centres undefined) returned CXCR6 block 2.4, GAA850 FXN act 1.4 and EBI2 block -3.0.
Screening COc1ccc(C(=O)c2sc(Nc3ccccc3)nc2N)cc1OC returned CXCR6 block -8.7, APJ antagonist -7.0, GAA850 FXN act 9.2*, EBI2 block 3.3, APJ ag -3.3, CCR6 antag 6.1, GAA30 FXN cntr -19.6 and GAA850 confirm 37.8*.
